This is a sample that favours compounds with a hit; in the whole collection about 3.7% have one here.
Furin inh – inhibitors of human furin | P09958 | purified furin, fluorogenic substrate cleavage | inhibition, % at 20 µM or 30 µM | actives 0.061% (n = 220,000) | AID 463115; in the data active = inhibition above about 25%
Cl transport mod – KCC2 (human) Cl- transport modulation; B-score of Tl+ flux slope (higher = more flux/activation; lower = inhibition) at 10 µM; KCC2 cells, thallium flux FluoZin-2 fluorescence; actives 2.2% (n = 190,000); AID 1456; Q9H2X9;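 active = thallium flux slope and its plate-corrected score both differing from the plate sample mean at a set confidence after two filtering rounds, in either direction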;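 also: slope of fluorescence scaled to starting intensity during 10 to 20 s after thallium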
NPY-Y2 antag – NPY-Y2 (human) receptor antagonism. P49146. NPY-Y2 expressing cells, antagonist mode. inhibition, % at 2.7 µM. actives 0.99% (n = 140,000); in the data active = inhibition above about 17%;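 also: 0% = vehicle with agonist challenge and 100% = reference antagonist with challenge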
Target sequence (P49146 whole entry, looked up): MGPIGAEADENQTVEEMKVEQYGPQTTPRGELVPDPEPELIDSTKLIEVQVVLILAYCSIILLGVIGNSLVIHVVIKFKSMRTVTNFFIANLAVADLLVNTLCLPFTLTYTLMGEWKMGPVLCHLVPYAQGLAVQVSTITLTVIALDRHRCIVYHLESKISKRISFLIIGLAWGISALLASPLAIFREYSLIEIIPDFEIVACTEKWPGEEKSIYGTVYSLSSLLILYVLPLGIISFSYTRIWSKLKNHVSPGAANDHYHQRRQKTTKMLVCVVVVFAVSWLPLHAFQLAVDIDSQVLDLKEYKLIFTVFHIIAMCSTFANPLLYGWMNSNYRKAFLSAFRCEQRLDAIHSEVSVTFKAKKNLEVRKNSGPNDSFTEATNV
NPY Y1 blocker – antagonists of human neuropeptide Y receptor Y1; HEK293-CNG Y1 cells, membrane potential fluorescence; NPY at EC95, then isoproterenol; inhibition, % at 3.6 µM; actives 1% (n = 200,000); AID 1040;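 active = inhibition above the campaign mean inhibition of all tested compounds plus 3 SD, cut at about 20% in these data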;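 also: 0% = DMSO wells given NPY plus isoproterenol and 100% = isoproterenol alone without NPY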
Target sequence (P25929 whole entry, looked up): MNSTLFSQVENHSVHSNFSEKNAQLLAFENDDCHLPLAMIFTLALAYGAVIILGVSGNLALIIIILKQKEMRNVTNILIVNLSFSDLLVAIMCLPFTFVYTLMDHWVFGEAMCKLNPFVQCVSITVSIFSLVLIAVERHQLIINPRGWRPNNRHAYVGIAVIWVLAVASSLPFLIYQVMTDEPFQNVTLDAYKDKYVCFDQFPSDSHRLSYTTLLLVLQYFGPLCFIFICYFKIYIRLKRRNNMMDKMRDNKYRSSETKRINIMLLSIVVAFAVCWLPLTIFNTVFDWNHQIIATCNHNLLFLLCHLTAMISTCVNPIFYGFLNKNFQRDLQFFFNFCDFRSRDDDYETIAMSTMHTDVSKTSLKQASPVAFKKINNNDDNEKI
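Test system – HEK293 Y1/CNG channel cell line · Also added – NPY agonist 25 nM, then isoproterenol 1 µM plus Ro 20-1724 25 µM · Compound dosing – one concentration, 3.6 µM, in 0.4% DMSO · Schedule – compound incubation 1 h at room temperature, readout 45 min post-stimulation · Technique – fluorescence, membrane potential probe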
NPY1 pot ag – potentiates or activates human NPY-Y1 receptor. NPY-Y1 expressing cells, potentiator/agonist activation. actives 0.37% (n = 220,000). activation, % at 3.6 µM. P25929; in the data active = activation above about 33%, passing the limit was not always enough;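 also: cells stimulated with NPY at EC10 then isoproterenol at EC100; 0% = low agonist plus stimulus and 100% = saturating agonist plus stimulus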
NPY-Y2 PAM-ag – potentiators or agonists of human neuropeptide Y receptor Y2. cells expressing NPY-Y2, potentiator/agonist read-out. actives 0.45% (n = 220,000). activation, % at 3.6 µM. P49146. AID 1359; in the data active = activation above about 27%;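 also: cells stimulated with NPY near EC25 plus isoproterenol at EC100; 0% = vehicle plus submaximal agonist and 100% = vehicle plus saturating agonist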
KCC2 secondary – KCC2 (human) modulation, secondary assay | HEK293-KCC2, thallium flux, FluoZin2 fluorescence; stronger effect = higher value | AID 1713 | actives 15% (n = 3,700) | shares compounds with Cl transport mod | normalised thallium flux (F/F0 slope) at 10 µM;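 active = thallium flux slope above the same plate's solvent-only control mean plus 3 SD; inconclusive = the two replicate wells disagree; inactive = no significant difference from solvent-only control wells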
KCC2 bumet counter – thallium flux persisting under bumetanide in KCC2 cells, counter-screen secondary assay | actives 49% (n = 3,700) | normalized thallium flux at 10 µM | shares compounds with Cl transport mod | HEK293-KCC2 + bumetanide/ouabain, thallium flux FluoZin2; stronger effect = higher value;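 active = thallium entry rate above the same plate's blocked-transporter control wells by more than 3 SD; inconclusive = the two repeat wells disagree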;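 also: raw slope of fluorescence over initial fluorescence between 10 and 20 s after thallium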
KCC2 secondary2 – KCC2 (human) modulation, second secondary assay | actives 23% (n = 3,700) | shares compounds with Cl transport mod | normalized thallium flux at 10 µM | HEK293-KCC2, thallium flux FluoZin2 fluorescence; actives lie on both sides; F/F0 rise rate, 10–20 s post-thallium;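 active = thallium flux slope more than 3 SD above or below the plate's solvent-only control mean, mostly below; inconclusive = the two repeat wells disagreed; inactive = no significant shift from solvent-only controls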;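 also: raw slope with 0.1% DMSO as baseline and bumetanide as block control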
HEK293 Tl flux – counter-screen for KCC2 modulators: effect in parental HEK293 cells. shares compounds with Cl transport mod. thallium flux FluoZin2, ouabain; baseline-ratio fluorescence slope, 10–20 s after thallium. thallium flux rate (normalised fluorescence) at 10 µM. actives 46% (n = 3,700);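 active = thallium flux rate significantly above the same plate's solvent-only control wells, beyond their mean plus 3 SD; inconclusive = the two replicate wells gave conflicting results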
KCC2 retest ouab – modulates human KCC2 on retest with ouabain. HEK293-KCC2, thallium flux FluoZin2 fluorescence; bidirectional: low = inhibitor, high = activator. shares compounds with Cl transport mod. raw Tl+ flux slope (below DMSO = inhibition, above = activation) at 10 µM. actives 48% (n = 3,700);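 active = thallium flux slope beyond 3 SD from same-plate DMSO control mean in most replicates, usually higher, sometimes lower; inconclusive = repeat tests gave conflicting results; inactive = no significant difference from controls in most replicates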;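 also: slope of initial-normalized fluorescence between seconds 10 and 20 after thallium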
HEK293 Tl flux2 – parental HEK flux effect, counter-screen 2; shares compounds with Cl transport mod; HEK293 parental, thallium flux FluoZin-2 fluorescence slope; thallium flux slope at 10 µM; actives 33% (n = 3,700);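 active = thallium flux slope above the same plate's solvent-control mean plus 3 SD in both duplicate wells; inconclusive = duplicate wells that disagreed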;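 also: run without ouabain in cells lacking the KCC2 cotransporter; slope of fluorescence scaled to its starting value between 10 and 20 s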
Active calls of the source: *; ? = inconclusive; · = not tested or not shown.

SMILES | Furin inh | Cl transport mod | NPY-Y2 antag | NPY Y1 blocker | NPY1 pot ag | NPY-Y2 PAM-ag | KCC2 secondary | KCC2 bumet counter | KCC2 secondary2 | HEK293 Tl flux | KCC2 retest ouab | HEK293 Tl flux2
Cc1ccc(/C=N/NC(=O)c2cccc([N+](=O)[O-])c2)o1 | -6 | 5.5* | 1 | 4 | 19 | 9 | 0.01 | 0.011* | 0.033 | 0.012* | 0.023 | 0.011
S=c1nc(Cc2ccc(Cl)cc2)[nH]c2ccccc12 | -22 | 67* | · | 4 | 0 | -3 | 0.053* | 0.15* | 0.044* | 0.099* | 0.085* | 0.043*
O=C(Nc1nnc(-c2ccccc2)o1)Nc1ccccc1Cl | 1 | 20* | 2 | -1 | 0 | 21 | ? | 0.032* | 0.038 | ? | 0.036* | ?
CCOc1ccc(NC(=O)CSc2nnc(CCNC(=O)c3ccc(OC)cc3)n2CC)cc1 | -21 | · | 2 | 3 | 11 | 0 | 0.011 | ? | 0.035 | 0.0077 | 0.022 | ?
COc1ccc(NC(=S)N/N=C/c2ccc(F)c(F)c2)cc1 | -19 | 1.2 | · | · | -1 | -3 | · | · | · | · | · | ·
CC(C)(O)C(=O)N=Nc1c(O)[nH]c2ccccc12 | -1 | 0.48 | · | 2 | -21 | 4 | · | · | · | · | · | ·
C/C=C\C(=O)Nc1cccc(C2=NOC3(C2)C[C@H](C(N)=O)N(C(=O)Cc2ccc([N+](=O)[O-])cc2)C3)c1 (stereo partly specified) | -24 | 0.037 | · | · | · | · | · | · | · | · | · | ·
O=C(NC(=S)NNC(=O)c1cc2ccccc2cc1O)c1ccco1 | -20 | 48* | · | 0 | -5 | -12 | 0.021* | 0.073* | 0.034 | 0.05* | 0.058* | 0.014*
COC(=O)CCCCC(=O)C1C(=O)CC(C)(C)C(C(=O)OC)C1=O (stereo unspecified) | -22 | 0.57 | 0 | 1 | -13 | -5 | · | · | · | · | · | ·
O=C(c1ccc(-c2ccccc2)cc1)C1CCCN(Cc2ccncc2)C1 (stereo unspecified) | -18 | -4.1* | · | 1 | -7 | -14 | 0.0069 | 0.0049 | 0.025* | 0.0079 | ? | 0.011
Nc1nn(-c2ccccc2)nc1C(=O)OCc1ccccc1 | -34 | 0.72 | · | · | -32 | -22 | · | · | · | · | · | ·
Cc1ccc2nc(C)cc(C(=O)OCC(=O)Nc3c(C)n(C)n(-c4ccccc4)c3=O)c2c1 | -25 | 0.77 | · | 2 | 4 | -4 | · | · | · | · | · | ·
CCOC(=O)c1[nH]c(C)c(CC(C)C)c1C | -18 | -1.2 | · | -2 | 1 | -2 | · | · | · | · | · | ·
N#Cc1c(-c2ccccc2Cl)cc(-c2ccccc2)[nH]c1=S | -8 | 17* | · | 13 | 1 | 4 | 0.015* | 0.028* | 0.038 | 0.022* | 0.035* | 0.013*
COc1ccc(CCC(=O)NNC(=S)Nc2cccc(C(C)=O)c2)cc1 | -8 | -0.53 | · | 4 | -24 | -21 | · | · | · | · | · | ·
N#Cc1nc(-c2ccco2)oc1N1CCCC1 | -59 | · | 7 | -6 | -7 | -8 | · | · | · | · | · | ·
COc1ccc(CNc2nc3ccccc3n2Cc2ccccc2)cc1OC | -25 | · | 5 | 1 | -11 | -10 | · | · | · | · | · | ·
CCOC(=O)C(=CNc1ccc(Oc2cncc(Cl)c2)nc1)C(=O)OCC | -8 | -2.7 | · | · | -1 | 7 | · | · | · | · | · | ·
CN1CCN(S(=O)(=O)c2cccc(C(=O)Nc3nc(-c4ccccc4)cs3)c2)CC1 | -13 | -3* | 0 | -2 | -16 | -4 | 0.018 | 0.0044 | 0.027 | ? | 0.014 | 0.01
C/C(=N\NC(=S)NCCc1ccccc1)c1ccc(Cl)cc1 | 0 | 6.2* | 16 | 5 | -39 | -27 | 0.0061 | 0.014* | 0.03 | 0.014* | 0.023 | ?
Cc1ccc(OCC(=O)NNC(=S)NC(=O)C(C)(C)C)c(Br)c1 | -17 | 50* | · | 6 | 7 | -14 | 0.025* | 0.098* | ? | 0.068* | 0.065* | 0.024*
CCN(C(=S)NC(=O)C1CCCC1)C1CCCCC1 | -3 | 7.3* | · | -2 | -3 | -5 | 0.012 | 0.03* | 0.038 | ? | 0.033* | ?
O=C(NC(=S)Nc1nc(-c2cccc([N+](=O)[O-])c2)cs1)c1cc(Cl)ccc1Cl | -30 | 6.1* | · | 4 | 7 | -7 | 0.0097 | 0.011* | 0.032 | 0.0088* | 0.027* | 0.01*
O=C(COc1ccccc1-c1ccccc1)NN=C1CCCC1 | -34 | -3.4* | · | 4 | -6 | -15 | 0.0071 | 0.0039 | 0.032 | 0.005* | 0.018 | 0.0077*
CC1Cc2ccccc2N1C(=O)COC(=O)CCc1nc2ccccc2c(=O)[nH]1 (stereo unspecified) | -13 | -0.94 | · | -2 | -2 | -10 | · | · | · | · | · | ·
SMILES | Furin inh | Cl transport mod | NPY-Y2 antag | NPY Y1 blocker | NPY1 pot ag | NPY-Y2 PAM-ag | KCC2 secondary | KCC2 bumet counter | KCC2 secondary2 | HEK293 Tl flux | KCC2 retest ouab | HEK293 Tl flux2
C=CCn1c(O)c(N=NC(=O)C(O)c2ccccc2)c2ccccc21 (stereo unspecified) | -1 | 0.02 | · | · | 7 | -1 | · | · | · | · | · | ·
Fc1ccc(NC(=S)N/N=C/c2ccc(F)c(F)c2)cc1 | -26 | 27* | · | 2 | -20 | -16 | 0.016* | 0.063* | 0.031 | 0.022* | 0.044* | 0.013*
O=C(Nc1ccc(OC(F)F)cc1)Nc1cccc(C(F)(F)F)c1 | -14 | -0.0039 | 2 | -7 | 13 | 16 | · | · | · | · | · | ·
S=c1nc(-c2ccccc2)[nH]c2ccc(Br)cc12 | -11 | 107* | · | · | -20 | -29 | 0.025* | 0.12* | 0.099* | 0.11* | 0.11* | 0.096*
O=C(Cn1nc(-c2ccc(Cl)cc2)ccc1=O)N1CCN(c2ccccc2)CC1 | -10 | · | 3 | -10 | 4 | -10 | 0.0077 | 0.0065 | 0.033 | 0.0074 | ? | 0.01
CCN(CC)C(=O)CSc1nnnn1-c1ccc(F)c(Cl)c1 | -19 | · | · | 5 | 9 | 2 | · | · | · | · | · | ·
O=C(NC(=S)N(Cc1ccccc1)Cc1ccccc1)C1CCCCC1 | -20 | 2 | 1 | 4 | -9 | 0 | · | · | · | · | · | ·
